Results on five compounds are retold here after ChEMBL document CHEMBL4610112, “Novel Pyrrolopyridone Bromodomain and Extra-Terminal Motif (BET) Inhibitors Effective in Endocrine-Resistant ER+ Breast Cancer with Acquired Resistance to Fulvestrant and Palbociclib” (J Med Chem, 2020).

Data set [1] deals with MCF7:TAM1. Description: Antitumor activity against human MCF7:TAM1 cells xenografted in ovariectomized athymic Nude-Foxn1 mouse assessed as tumor growth inhibition at 50 mg/kg/day, po administered via gavage for 4 weeks in presence of fulvestrant. Format: functional, organism-based. The method in brief: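 Orthotopic xenografts of MCF-7:Tam1 cells in 4–6 week old female ovariectomized athymic nude (nude/Foxn1) mice, established with daily tamoxifen 1.5 mg/mouse. Daily oral gavage at 50 (mg/kg)/day for 4 weeks in 0.5% (w/v) HPMC/TWEEN80 1% in water, given alongside fulvestrant 1 mg/mouse/week sc. Tumor volume measured weekly by caliper as length × width² × π/6. TGI computed from day 28 versus initial volumes, relative to vehicle.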

Data set [2] has as its system MCF7:TAM1. Briefly: Antitumor activity against human MCF7:TAM1 cells xenografted in ovariectomized athymic Nude-Foxn1 mouse assessed as tumor growth inhibition at 50 mg/kg/day, po administered via gavage for 4 weeks. Format: functional, organism-based. (A xenograft is tissue or cells of one species grown in another, often human tumour cells in immunodeficient mice.)

In the next data set the target is CYP2C8 (Homo sapiens, UniProt P10632). Briefly: Inhibition of human CYP2C8 at 10 uM. The format is ADME.
CYP2C8, sequence (P10632 whole entry): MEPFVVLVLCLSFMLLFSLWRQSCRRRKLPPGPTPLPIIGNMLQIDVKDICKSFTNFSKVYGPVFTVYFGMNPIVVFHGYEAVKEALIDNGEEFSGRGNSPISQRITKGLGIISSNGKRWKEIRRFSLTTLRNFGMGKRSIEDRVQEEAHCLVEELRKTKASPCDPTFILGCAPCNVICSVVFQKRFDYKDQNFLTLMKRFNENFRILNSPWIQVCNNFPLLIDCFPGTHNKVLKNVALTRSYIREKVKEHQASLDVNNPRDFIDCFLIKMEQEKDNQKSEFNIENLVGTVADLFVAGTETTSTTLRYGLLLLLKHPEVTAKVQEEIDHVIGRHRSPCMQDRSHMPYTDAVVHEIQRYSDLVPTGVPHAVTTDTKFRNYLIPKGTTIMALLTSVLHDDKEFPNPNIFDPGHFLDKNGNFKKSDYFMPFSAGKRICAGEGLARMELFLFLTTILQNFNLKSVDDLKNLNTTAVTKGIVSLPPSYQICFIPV
For data set [3], the species on record is Homo sapiens. Description: Growth inhibition of tamoxifen-resistant human MCF7:5C cells measured after 5 days by Hoechst 33342 dye based imaging analysis. Format: functional. The method in brief:
(§1)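 Cells seeded at 2000/well in their maintenance medium, treated once the next day with compound (0.1 nM–10 μM; 0.1% DMSO final). Day 5 Hoechst 33342 staining with imaging count. Survival normalized to DMSO (100%) and JQ1 3 μM (0%). IC50 given as mean ± SEM from at least two passages, each in triplicate.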

Data set [4] deals with MCF7:CFR. Briefly: Down regulation of IGFBP5 gene expression in fulvestrant-resistant human MCF7:CFR cells at 100 nM measured after 24 hrs. Format: functional, cell-based. The method in brief: (§2)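 MCF-7:CFR cells were treated with compound at 100 nM or DMSO (0.01%) for 24 h. RNA extracted and RNA-seq performed. Output given as log2 fold change versus vehicle.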
Data set [5] concerns MCF7:CFR. Description: Down regulation of n-MYC gene expression in fulvestrant-resistant human MCF7:CFR cells at 100 nM measured after 24 hrs. Format: functional, cell-based. The method in brief: (§3)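 MCF-7:CFR cells exposed to compound at 100 nM, with DMSO (0.01%) as control, for 24 h. RNA extracted and analysed by RNA-seq. Values are log2-fold changes in gene expression against the vehicle control.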

Data set [6] relates to MCF7:CFR. Briefly: Down regulation of PARP10 gene expression in fulvestrant-resistant human MCF7:CFR cells at 100 nM measured after 24 hrs. The format is functional, cell-based. Summed up: as §2
Data set [7] deals with MCF7:CFR. Description: Down regulation of cyclin-D gene expression in fulvestrant-resistant human MCF7:CFR cells at 100 nM measured after 24 hrs. Format: functional, cell-based. Summed up:
as §3

The test system of data set [8] is MCF7:CFR. Briefly: Down regulation of HIST1H3B gene expression in fulvestrant-resistant human MCF7:CFR cells at 100 nM measured after 24 hrs. Format: functional, cell-based. Summed up: as §2
Data set [9] is filed under the species Homo sapiens. Briefly: Growth inhibition of tamoxifen and palbociclib-resistant human MCF7:CPR cells measured after 5 days by Hoechst 33342 dye based imaging analysis. The format is functional. The method in brief:
as §1

The test system of data set [10] is MCF7:CFR. Briefly: Down regulation of ZMYND8 gene expression in fulvestrant-resistant human MCF7:CFR cells at 100 nM measured after 24 hrs. Format: functional, cell-based. The method in brief: as §2
Data set [11] has as its system MCF7:CFR. Briefly: Down regulation of NUPR1 gene expression in fulvestrant-resistant human MCF7:CFR cells at 100 nM measured after 24 hrs. Format: functional, cell-based. Summed up: as §2
The test system of data set [12] is MCF7:CFR. Briefly: Down regulation of ESR1 gene expression in fulvestrant-resistant human MCF7:CFR cells at 100 nM measured after 24 hrs. Format: functional, cell-based. The method in brief: as §2
Data set [13] has as its system MCF7:CFR. Briefly: Down regulation of BCAS1 gene expression in fulvestrant-resistant human MCF7:CFR cells at 100 nM measured after 24 hrs. Format: functional, cell-based. Summed up: as §2
For data set [14], the system named is MCF7:CFR. Description: Down regulation of c-MYC gene expression in fulvestrant-resistant human MCF7:CFR cells at 100 nM measured after 24 hrs. The format is functional, cell-based. Summed up:
as §3

Data set [15] deals with MCF7:CFR. Description: Down regulation of c-MET gene expression in fulvestrant-resistant human MCF7:CFR cells at 100 nM measured after 24 hrs. Format: functional, cell-based. Summed up:
as §2

Data set [16] concerns MCF7:CFR. Description: Down regulation of KRT83 gene expression in fulvestrant-resistant human MCF7:CFR cells at 100 nM measured after 24 hrs. The format is functional, cell-based. The method in brief:
as §2

In data set [17] the test system is MCF7:CFR. Briefly: Up regulation of CASP3 gene expression in fulvestrant-resistant human MCF7:CFR cells at 100 nM measured after 24 hrs. The format is functional, cell-based. The method in brief:
(§4)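 MCF-7:CFR cells (fulvestrant-resistant, kept in 200 nM fulvestrant in phenol red-free stripped RPMI-1640) treated with 100 nM compound or DMSO (0.01%) for 24 h. RNA extracted and RNA-seq performed, expression reported as log2 fold change versus vehicle.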

The species entered for data set [18] is Homo sapiens. Description: Growth inhibition of tamoxifen-sensitive human MCF7:WS8 cells measured after 5 days by Hoechst 33342 dye based imaging analysis. Format: functional. Summed up:
as §1

The subject of data set [19] is MCF7:CFR. Description: Down regulation of IFI44L gene expression in fulvestrant-resistant human MCF7:CFR cells at 100 nM measured after 24 hrs. The format is functional, cell-based. Summed up: as §2
Data set [20] has as its system MCF7:CFR. Description: Up regulation of APAF1 gene expression in fulvestrant-resistant human MCF7:CFR cells at 100 nM measured after 24 hrs. The format is functional, cell-based. The method in brief: as §4
For data set [21], the system named is MCF7:CFR. Description: Growth inhibition of fulvestrant-resistant human MCF7:CFR cells at 1 to 30 nM treated for 3 hrs followed by compound washout and measured after 5 days by Hoechst 33342 dye based imaging analysis. Format: functional, cell-based. The method in brief: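 MCF-7:CFR cells grown 2 days in phenol red-free RPMI/10% charcoal-dextran FBS, then seeded at 2000 cells/well. Treated next day; medium replaced with normal growth medium after 3 h. On day 5, cells stained with Hoechst 33342 and counted by imaging. Survival normalized to DMSO (100%) and JQ1 3 μM (0%).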

Data set [22] has as its system MCF7:CFR. Description: Down regulation of ERBB3 gene expression in fulvestrant-resistant human MCF7:CFR cells at 100 nM measured after 24 hrs. The format is functional, cell-based. Summed up: as §2
The test system of data set [23] is MCF7:CFR. Briefly: Down regulation of CLEC3A gene expression in fulvestrant-resistant human MCF7:CFR cells at 100 nM measured after 24 hrs. Format: functional, cell-based. Summed up: as §2
Data set [24] has as its system MCF7:CFR. Briefly: Up regulation of RIPK1 gene expression in fulvestrant-resistant human MCF7:CFR cells at 100 nM measured after 24 hrs. Format: functional, cell-based. The method in brief:
as §4

Data set [25] deals with MCF7:CFR. Briefly: Down regulation of BCL2L1 gene expression in fulvestrant-resistant human MCF7:CFR cells at 100 nM measured after 24 hrs. Format: functional, cell-based. The method in brief:
as §2

For data set [26], the system named is MCF7:CFR. Briefly: Up regulation of CASP6 gene expression in fulvestrant-resistant human MCF7:CFR cells at 100 nM measured after 24 hrs. Format: functional, cell-based. Summed up:
as §4

The next data set deals with T47D. Description: Growth inhibition of tamoxifen-sensitive human T47D cells measured after 5 days by Hoechst 33342 dye based imaging analysis. Format: functional, cell-based. The method in brief: as §1
Data set [27] deals with MCF7:TAM1. Description: Growth inhibition of tamoxifen-resistant human MCF7:TAM1 cells measured after 5 days by Hoechst 33342 dye based imaging analysis. The format is functional, cell-based. Summed up: as §1
The test system of data set [28] is MCF7:TAM1. Description: Antitumor activity against human MCF7:TAM1 cells xenografted in ovariectomized athymic Nude-Foxn1 mouse assessed as tumor growth inhibition at 30 mg/kg/day, po administered via gavage for 4 weeks in presence of fulvestrant. Format: functional, organism-based. The method in brief: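 MCF-7:Tam1 tumours established in 4–6 week old female ovariectomized athymic nude mice given daily tamoxifen 1.5 mg/mouse. […] Fulvestrant 1 (mg/mouse)/week sc. Tumour volume measured weekly by calipers as length × width² × π/6.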

The test system of data set [29] is MCF7:CFR. Description: Down regulation of CCDC170 gene expression in fulvestrant-resistant human MCF7:CFR cells at 100 nM measured after 24 hrs. The format is functional, cell-based. The method in brief:
as §2

For data set [30], the species on record is Homo sapiens. Description: Growth inhibition of human T47D:TDG cells harboring ESR1 D538G mutant measured after 5 days by Hoechst 33342 dye based imaging analysis. The format is functional. Summed up: as §1
For data set [31], the system named is MCF7:CFR. Description: Down regulation of NRAS gene expression in fulvestrant-resistant human MCF7:CFR cells at 100 nM measured after 24 hrs. The format is functional, cell-based. The method in brief:
as §2

Data set [32] concerns MCF7:CFR. Description: Up regulation of CDKN1B gene expression in fulvestrant-resistant human MCF7:CFR cells at 100 nM measured after 24 hrs. Format: functional, cell-based. Summed up:
as §3

Data set [33] relates to MCF7:CFR. Description: Up regulation of CASP9 gene expression in fulvestrant-resistant human MCF7:CFR cells at 100 nM measured after 24 hrs. The format is functional, cell-based. Summed up:
as §4

In data set [34] the test system is MCF7:CFR. Description: Down regulation of BCL2 gene expression in fulvestrant-resistant human MCF7:CFR cells at 100 nM measured after 24 hrs. Format: functional, cell-based. The method in brief: as §2
The target in another data set is CYP2D6 (Homo sapiens, UniProt P10635). Briefly: Inhibition of human CYP2D6 at 10 uM. The format is ADME.
CYP2D6, sequence (P10635 whole entry): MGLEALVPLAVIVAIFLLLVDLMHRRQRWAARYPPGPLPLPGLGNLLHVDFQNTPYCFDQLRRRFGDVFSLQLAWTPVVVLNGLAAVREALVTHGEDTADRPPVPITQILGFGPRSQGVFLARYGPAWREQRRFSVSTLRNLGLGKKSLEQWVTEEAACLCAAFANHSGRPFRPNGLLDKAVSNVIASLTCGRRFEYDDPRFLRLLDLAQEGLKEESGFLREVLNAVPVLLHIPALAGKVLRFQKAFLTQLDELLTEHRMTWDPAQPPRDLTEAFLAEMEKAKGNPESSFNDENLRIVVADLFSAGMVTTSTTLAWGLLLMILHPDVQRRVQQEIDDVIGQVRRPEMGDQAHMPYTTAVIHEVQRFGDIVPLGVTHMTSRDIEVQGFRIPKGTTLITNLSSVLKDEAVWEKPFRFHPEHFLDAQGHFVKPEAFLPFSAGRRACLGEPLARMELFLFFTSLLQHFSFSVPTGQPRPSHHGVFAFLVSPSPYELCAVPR

The source made the active and inactive calls. No cut-off for these calls is given here.

`CCNC(=O)C[C@@H]1N=C(c2ccc(Cl)cc2)c2cc(OC)ccc2-n2c(C)nnc21`: in the data set on MCF7:TAM1 [1], the TGI result was “Active”.
As for `CC/C(=C(\c1ccccc1)c1ccc(OCCN(C)C)cc1)c1ccccc1`, the TGI entry with MCF7:TAM1 [2] is “inactive”.
Usually inhibition stands for the change of the read-out against control, counted positive when it falls. A low value points to little suppression. In the case of `CC(=O)O[C@H]1C(=O)[C@@]2(C)[C@H]([C@H](OC(=O)c3ccccc3)[C@]3(O)C[C@H](OC(=O)[C@H](O)[C@@H](NC(=O)c4ccccc4)c4ccccc4)C(C)=C1C3(C)C)[C@]1(OC(C)=O)CO[C@@H]1C[C@@H]2O` [PACLITAXEL], on CYP2C8, at 10 µM the inhibition was 80.9%.
As to `CCS(=O)(=O)Nc1cc(-c2cn(C)c3c(=O)[nH]ccc23)cc2c1ccn2C(C)(c1ccccn1)c1ccccn1`, the “growth inhibition (GI)” value in the data set filed under Homo sapiens [3], in the data set listed under Homo sapiens [9], in the data set listed under Homo sapiens [18], in the data set with T47D, with MCF7:TAM1 [27] and in the data set filed under Homo sapiens [30] was “Dose-dependent effect” in each case. Further, the outcome with MCF7:CFR [4], in the data set with MCF7:CFR [5], in the data set with MCF7:CFR [6], in the data set with MCF7:CFR [7], with MCF7:CFR [8] and in the data set on MCF7:CFR [10] was Active. Moreover, the result in the data set with MCF7:CFR [11], in the data set with MCF7:CFR [12], in the data set on MCF7:CFR [13], with MCF7:CFR [14], in the data set with MCF7:CFR [15] and in the data set with MCF7:CFR [16] was Active. In addition, the outcome in the data set with MCF7:CFR [17], with MCF7:CFR [19], with MCF7:CFR [20], with MCF7:CFR [22], in the data set on MCF7:CFR [23] and in the data set with MCF7:CFR [24] was Active. For the same compound, the result in the data set on MCF7:CFR [25], with MCF7:CFR [26], with MCF7:CFR [29], with MCF7:CFR [31], in the data set with MCF7:CFR [32] and in the data set on MCF7:CFR [33] was Active. Further, the result with MCF7:CFR [34] was Active. Besides, the “growth inhibition (GI)” value in the data set on MCF7:CFR [21] is “Active”. Also, in the data set on MCF7:TAM1 [28], the TGI result is “Active”.
`COc1ccc2c(c1)[C@]13CCCC[C@@H]1[C@H](C2)N(C)CC3` [DEXTROMETHORPHAN] showed an inhibition at 10 µM against CYP2D6 of 94.4%.
